Measurements reported in ChEMBL document CHEMBL4152264, “Design, synthesis, antiproliferative activity and docking studies of quinazoline derivatives bearing 2,3-dihydro-indole or 1,2,3,4-tetrahydroquinoline as potential EGFR inhibitors” (Eur J Med Chem, 2018).
Activity calls are given as the source filed them. The calls are words filed in the database; no cut-off is given here.

Assays:
[1] = target: Epidermal growth factor receptor (Homo sapiens, UniProt P00533); assay: Inhibition of wild type EGFR (unknown origin) using FAM-labeled peptide substrate after 10 mins by mobility shift assay
A549 [2] = assay: Antiproliferative activity against human A549 cells after 72 hrs by MTT assay; format: functional, cell-based; conditions: for IC50: A549, 72 h
[3] = target: Epidermal growth factor receptor (Homo sapiens, UniProt P00533, T790M); assay: Inhibition of wild type EGFR T790M mutant (unknown origin) using FAM-labeled peptide substrate after 10 mins by mobility shift assay
MCF7 = assay: Antiproliferative activity against human MCF7 cells after 72 hrs by MTT assay; format: functional, cell-based; conditions: for IC50: MCF7, 72 h
PC-3 = assay: Antiproliferative activity against human PC3 cells after 72 hrs by MTT assay; format: functional, cell-based; conditions: for IC50: PC-3, 72 h
How it was run: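 Cells grown in MEM with 10% FBS. About 4×10³ cells per well seeded and incubated 24 h at 37 °C, 5% CO₂. Compounds added at indicated final concentrations for 72 h. MTT at 5 µg/mL final for 4 h at 37 °C. Formazan dissolved in DMSO, absorbance read at 492 nm with 630 nm reference. Tested three times; IC50 is the mean of two determinations.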

[4] = Solubility of the compound in water; format: physicochemical; conditions: buffer
A549 [5] = assay: Induction of apoptosis in human A549 cells assessed as necrotic cells at 0.5 uM after 48 hrs by Annexin V-FITC/propidium iodide staining based flow cytometry (reference value: 0.51%); format: functional
A549 [6] = assay: Induction of apoptosis in human A549 cells assessed as live cells at 0.5 uM after 48 hrs by Annexin V-FITC/propidium iodide staining based flow cytometry (reference value: 91.81%); format: functional
A549 [7] = assay: Induction of morphological changes in human A549 cells assessed as chromatin condensation at 1.09 uM after 12 hrs by acridine orange staining based fluorescence microscopic method; format: functional, cell-based
How it was run: (§1)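 A549 cells, grown in MEM with 10% FBS, were exposed to compound for 12 h alongside an untreated control group. They were stained with acridine orange alone and viewed by inverted and fluorescence microscopy. Nuclear colour (green versus red), cell shrinkage, edge clarity, refraction and chromatin condensation were assessed visually.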

A549 [8] = assay: Induction of apoptosis in human A549 cells at 1.09 uM after 12 hrs by acridine orange staining based fluorescence microscopic method; format: functional, cell-based; how it was run: as §1
A549 [9] = assay: Induction of apoptosis in human A549 cells assessed as early apoptotic cells at 0.5 uM after 48 hrs by Annexin V-FITC/propidium iodide staining based flow cytometry (reference value: 5.61%); format: functional
A549 [10] = assay: Induction of apoptosis in human A549 cells assessed as late apoptotic cells at 0.5 uM after 48 hrs by Annexin V-FITC/propidium iodide staining based flow cytometry (reference value: 2.07%); format: functional
A549 [11] = assay: Induction of morphological changes in human A549 cells assessed as cell shrinkage at 1.09 uM after 12 hrs by acridine orange staining based fluorescence microscopic method; format: functional; how it was run: as §1

Epidermal growth factor receptor (Homo sapiens, UniProt P00533), sequence (P00533 whole entry): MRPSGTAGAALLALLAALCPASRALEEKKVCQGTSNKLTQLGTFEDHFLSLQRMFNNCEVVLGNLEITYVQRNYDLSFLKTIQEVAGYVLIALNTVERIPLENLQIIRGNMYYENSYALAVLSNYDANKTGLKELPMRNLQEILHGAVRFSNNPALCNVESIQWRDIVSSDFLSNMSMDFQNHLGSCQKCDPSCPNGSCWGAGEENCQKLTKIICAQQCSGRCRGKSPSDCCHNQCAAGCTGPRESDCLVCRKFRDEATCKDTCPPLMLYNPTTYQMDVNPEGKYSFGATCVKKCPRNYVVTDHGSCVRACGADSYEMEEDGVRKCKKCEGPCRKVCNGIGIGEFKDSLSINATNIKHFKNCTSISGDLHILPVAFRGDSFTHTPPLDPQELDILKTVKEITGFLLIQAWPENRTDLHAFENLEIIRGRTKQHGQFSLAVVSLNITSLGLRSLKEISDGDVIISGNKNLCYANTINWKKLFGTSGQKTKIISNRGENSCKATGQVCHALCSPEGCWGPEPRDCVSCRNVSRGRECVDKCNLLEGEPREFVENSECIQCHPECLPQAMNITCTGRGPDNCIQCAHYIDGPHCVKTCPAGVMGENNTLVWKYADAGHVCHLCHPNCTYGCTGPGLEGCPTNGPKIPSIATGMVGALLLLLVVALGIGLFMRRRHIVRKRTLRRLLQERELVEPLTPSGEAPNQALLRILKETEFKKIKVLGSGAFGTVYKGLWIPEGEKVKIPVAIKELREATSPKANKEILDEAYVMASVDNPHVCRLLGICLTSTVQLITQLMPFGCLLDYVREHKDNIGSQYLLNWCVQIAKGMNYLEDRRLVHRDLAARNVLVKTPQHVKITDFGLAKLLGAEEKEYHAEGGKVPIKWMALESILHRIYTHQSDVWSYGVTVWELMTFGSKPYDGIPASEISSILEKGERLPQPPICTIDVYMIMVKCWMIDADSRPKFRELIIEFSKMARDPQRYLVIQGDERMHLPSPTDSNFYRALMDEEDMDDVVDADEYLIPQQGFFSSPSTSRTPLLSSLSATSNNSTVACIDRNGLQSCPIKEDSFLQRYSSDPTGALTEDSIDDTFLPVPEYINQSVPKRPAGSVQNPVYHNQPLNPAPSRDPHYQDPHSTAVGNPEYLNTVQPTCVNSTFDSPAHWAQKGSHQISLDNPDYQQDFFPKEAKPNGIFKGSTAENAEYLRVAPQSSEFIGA
Epidermal growth factor receptor (Homo sapiens, UniProt P00533, T790M), sequence (P00533 25-1210 T790M limits assumed): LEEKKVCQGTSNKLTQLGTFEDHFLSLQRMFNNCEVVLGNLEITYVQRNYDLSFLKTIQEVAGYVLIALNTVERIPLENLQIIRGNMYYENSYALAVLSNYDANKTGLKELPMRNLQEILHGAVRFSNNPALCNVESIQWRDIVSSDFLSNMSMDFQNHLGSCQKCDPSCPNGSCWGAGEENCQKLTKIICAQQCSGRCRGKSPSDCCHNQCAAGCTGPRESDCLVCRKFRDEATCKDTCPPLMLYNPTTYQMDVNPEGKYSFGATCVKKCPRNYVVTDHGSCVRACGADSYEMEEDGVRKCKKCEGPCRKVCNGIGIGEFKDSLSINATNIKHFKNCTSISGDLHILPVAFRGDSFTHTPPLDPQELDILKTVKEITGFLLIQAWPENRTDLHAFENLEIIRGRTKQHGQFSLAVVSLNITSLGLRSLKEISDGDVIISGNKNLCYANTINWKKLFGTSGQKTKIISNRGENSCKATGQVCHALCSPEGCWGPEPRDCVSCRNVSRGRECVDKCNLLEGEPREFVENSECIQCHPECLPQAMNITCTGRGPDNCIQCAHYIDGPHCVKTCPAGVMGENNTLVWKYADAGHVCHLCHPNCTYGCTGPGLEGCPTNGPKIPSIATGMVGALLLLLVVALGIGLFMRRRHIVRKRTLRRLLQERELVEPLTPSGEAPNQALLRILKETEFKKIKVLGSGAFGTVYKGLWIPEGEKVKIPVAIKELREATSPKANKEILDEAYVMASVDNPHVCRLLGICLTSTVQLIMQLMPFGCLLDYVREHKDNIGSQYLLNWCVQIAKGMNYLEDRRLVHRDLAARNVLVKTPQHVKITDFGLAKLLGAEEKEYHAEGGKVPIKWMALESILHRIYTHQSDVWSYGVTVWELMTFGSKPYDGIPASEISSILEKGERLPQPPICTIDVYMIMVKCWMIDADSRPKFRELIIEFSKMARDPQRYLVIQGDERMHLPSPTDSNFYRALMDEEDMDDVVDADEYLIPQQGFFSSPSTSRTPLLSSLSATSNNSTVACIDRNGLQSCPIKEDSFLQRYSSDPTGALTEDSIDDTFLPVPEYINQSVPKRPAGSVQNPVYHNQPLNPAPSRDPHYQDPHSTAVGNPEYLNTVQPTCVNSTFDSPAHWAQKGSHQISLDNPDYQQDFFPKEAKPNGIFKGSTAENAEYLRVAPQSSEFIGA

| Structure (SMILES) | IC50 [1] | IC50 (A549 [2]) | IC50 [3] | IC50 (MCF7) | IC50 (PC-3) | solubility [4] | Activity (A549 [5]) | Activity (A549 [6]) | Activity (A549 [7]) | Activity (A549 [2]) | Activity (A549 [8]) | Activity (A549 [9]) | Activity (A549 [10]) | Activity (MCF7) | Activity (A549 [11]) | Activity (PC-3) |
| --- | --- | --- | --- | --- | --- | --- | --- | --- | --- | --- | --- | --- | --- | --- | --- | --- |
| COc1cc2ncnc(N3CCc4ccccc43)c2cc1NC(=O)/C=C/CN1CCCC1 | 0.003 µM | 1.21 µM | 0.034 µM | 1.51 µM | 2.62 µM | – | – | – | – | – | – | – | – | – | – | – |
| CC/C=C/C(=O)Nc1cc2c(N3CCc4ccccc43)ncnc2cc1OC | 0.017 µM | 2.47 µM | 0.186 µM | 4.03 µM | 5.89 µM | Insoluble | – | – | – | – | – | – | – | – | – | – |
| CN(C)C/C=C/C(=O)Nc1cc2c(N3CCc4ccccc43)ncnc2cc1O[C@@H]1CCOC1 | 0.005 µM | 1.09 µM | 0.026 µM | 1.34 µM | 1.23 µM | – | 0.81% | 80.01% | Active | Dose-dependent effect | Active | 14.59% | 4.59% | Dose-dependent effect | Active | Dose-dependent effect |
| COc1cc2ncnc(N3CCc4ccccc43)c2cc1NC(=O)/C=C/CN1CCCCC1 | 0.0454 µM | 2.54 µM | 0.115 µM | 1.68 µM | 4.18 µM | – | – | – | – | – | – | – | – | – | – | – |
| CN(C)C/C=C/C(=O)Nc1cc2c(Nc3ccc(F)c(Cl)c3)ncnc2cc1O[C@@H]1CCOC1 | – | – | – | – | 2.51 µM | – | 0.86% | 81.34% | – | – | – | 13.53% | 4.27% | – | – | – |
| C/C=C/C(=O)Nc1cc2c(N3CCc4ccccc43)ncnc2cc1O[C@@H]1CCOC1 | 0.029 µM | 2.61 µM | 0.192 µM | 4.9 µM | 5.22 µM | Insoluble | – | – | – | – | – | – | – | – | – | – |
| CCC/C=C/C(=O)Nc1cc2c(N3CCCc4ccccc43)ncnc2cc1OC | 0.033 µM | 1.8 µM | 0.162 µM | 1.21 µM | 2.24 µM | Insoluble | – | – | – | – | – | – | – | – | – | – |
| COc1cc2ncnc(N3CCc4ccccc43)c2cc1NC(=O)/C=C/CN1CCC(CO)CC1 | 0.004 µM | 1.98 µM | 0.021 µM | 2.62 µM | 2.65 µM | – | – | – | – | – | – | – | – | – | – | – |
| COc1cc2ncnc(N3CCCc4ccccc43)c2cc1NC(=O)/C=C/CN(C)C | 0.072 µM | 1.65 µM | 0.107 µM | 1.77 µM | 1.75 µM | – | – | – | – | – | – | – | – | – | – | – |
